# In paper PMC5767125 (Journal of medicinal chemistry, 2017):
# Columns and labels:
# D3R = D3R (Homo sapiens, UniProt P35462); test: Inhibition of forskolin-dependent stimulation of adenylyl cyclase; type: cell-based; conditions: compound at 10x the Ki value; efficacy relative to full agonist Quinpirole
# How it was run: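 Test compound at 10x its Ki, assessed for inhibiting forskolin-dependent adenylyl cyclase stimulation. Output is mean percent efficacy ± SEM relative to the full agonist quinpirole.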
# 5-HT2A receptor = 5-HT2A receptor (Homo sapiens, UniProt P28223); test: 5-HT2A receptor binding; conditions: data not shown; comparable to those at 5-HT1AR
# 5-HT2c receptor = molecular target: T1, 5-HT2c receptor (Homo sapiens, UniProt P28335); test: 5-HT2c receptor binding; conditions: data not shown; comparable to those at 5-HT1AR
# T1 sequence (P28335 33-458): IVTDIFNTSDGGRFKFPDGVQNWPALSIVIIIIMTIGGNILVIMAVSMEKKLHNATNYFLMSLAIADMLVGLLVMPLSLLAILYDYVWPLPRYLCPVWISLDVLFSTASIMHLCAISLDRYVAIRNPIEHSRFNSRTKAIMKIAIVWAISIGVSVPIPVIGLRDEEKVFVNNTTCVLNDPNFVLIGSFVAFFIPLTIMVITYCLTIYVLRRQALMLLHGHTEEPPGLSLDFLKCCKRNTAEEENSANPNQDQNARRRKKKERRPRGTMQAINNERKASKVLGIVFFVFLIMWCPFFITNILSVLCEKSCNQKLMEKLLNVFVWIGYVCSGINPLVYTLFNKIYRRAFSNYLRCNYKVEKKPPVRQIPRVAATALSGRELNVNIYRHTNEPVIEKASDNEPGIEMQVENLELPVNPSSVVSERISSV
# D3R, sequence (P35462 whole entry): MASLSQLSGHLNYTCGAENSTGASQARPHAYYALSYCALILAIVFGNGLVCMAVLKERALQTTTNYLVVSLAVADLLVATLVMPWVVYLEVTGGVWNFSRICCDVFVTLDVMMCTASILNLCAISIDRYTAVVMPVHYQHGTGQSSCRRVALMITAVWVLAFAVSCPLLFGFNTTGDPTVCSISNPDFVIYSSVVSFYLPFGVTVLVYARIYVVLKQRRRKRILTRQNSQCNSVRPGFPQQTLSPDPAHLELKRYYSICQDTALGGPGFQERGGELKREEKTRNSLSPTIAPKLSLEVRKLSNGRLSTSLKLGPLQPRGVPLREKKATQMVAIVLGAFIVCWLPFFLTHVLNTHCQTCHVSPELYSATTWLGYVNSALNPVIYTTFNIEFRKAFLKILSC
# 5-HT2A receptor, sequence (P28223 whole entry): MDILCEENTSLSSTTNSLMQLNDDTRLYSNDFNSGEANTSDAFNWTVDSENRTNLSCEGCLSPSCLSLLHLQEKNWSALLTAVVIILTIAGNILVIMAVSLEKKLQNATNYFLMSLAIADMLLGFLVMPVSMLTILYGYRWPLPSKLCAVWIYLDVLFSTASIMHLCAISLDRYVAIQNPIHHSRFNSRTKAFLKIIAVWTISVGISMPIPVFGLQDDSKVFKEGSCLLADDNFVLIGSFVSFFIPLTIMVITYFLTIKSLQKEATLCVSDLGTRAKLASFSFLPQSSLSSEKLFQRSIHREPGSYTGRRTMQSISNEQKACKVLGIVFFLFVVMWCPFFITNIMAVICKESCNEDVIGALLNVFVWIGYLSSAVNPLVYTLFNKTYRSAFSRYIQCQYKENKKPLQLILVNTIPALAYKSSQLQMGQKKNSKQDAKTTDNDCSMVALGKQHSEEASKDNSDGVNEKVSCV
SMILES,"functional activity, adenylyl cyclase assay (D3R)",binding affinity at 5-HT2A receptor (5-HT2A receptor),binding affinity at 5-HT2c receptor (5-HT2c receptor)
COc1ccccc1N1CCC2(CCN(CCCSc3nnc(-c4ccccc4)n3C)CC2)C1 [Compound 14],low activity,low binding affinities,low binding affinities
COc1ccccc1N1CCC2(CCN(CCCSc3nnc(-c4ccccc4)n3C)CC2)CC1 [Compound 15a],partial agonist,low binding affinities,low binding affinities
Cn1c(SCCCN2CCC3(CC2)CCN(c2ccc(F)cc2)CC3)nnc1-c1ccccc1 [Compound 15c],low activity,low binding affinities,low binding affinities
